Experimental data reported in ChEMBL document CHEMBL5500411, “Discovery of Dual MER/AXL Kinase Inhibitors as Bifunctional Small Molecules for Inhibiting Tumor Growth and Enhancing Tumor Immune Microenvironment” (J Med Chem, 2024).
pIC50: −log10 of the molar value. One block for each compound: values may come before it.

Tests used:
[1] = Toxicity in immunocompetent female C57BL/6 mouse implanted with mouse MC-38 cells assessed as body weight loss at 50 mg/kg, po administered once a day with five days on and two days off; assay type: organism-based; conditions: in vivo
Procedure, shortened: (§1)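 Syngeneic models in female C57BL/6 mice aged 6–7 weeks: MC38 (10⁵ cells) or Hepa1–6 (10⁶ cells) injected subcutaneously into the left flank. Oral dosing on a five-on/two-off schedule: MC38 at 50 mg/kg QD or BID for 3 weeks, Hepa1–6 at 30 mg/kg QD. Body weight was recorded weekly. n = 8–9 per group.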

[2] = Toxicity in immunodeficient NOD/SCID mouse xenografted with MER/AXL overexpressing human MDA-MB-231 cells assessed as body weight loss at 50 mg/kg, po administered once a day with five days on and two days off; assay type: organism-based; conditions: in vivo
[3] = Toxicity in immunocompetent female C57BL/6 mouse implanted with mouse Hepa1-6 cells assessed as body weight loss at 30 mg/kg, po administered once a day with five days on and two days off; assay type: organism-based; conditions: in vivo; procedure, shortened: as §1
[4] = Toxicity in BALB/c mouse implanted with mouse 4T1 cells assessed as body weight loss at 50 mg/kg, po administered once a day with five days on and two days off; assay type: organism-based; conditions: in vivo
Procedure, shortened: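 Female Balb/c mice aged 6–7 weeks implanted with 4T1 cells (1 million in matrigel/medium) in the fourth left mammary fat pad. Treatment started near 50–60 mm³: 50 mg/kg oral QD on a five-on/two-off schedule. Body weight was measured weekly. n = 8–9 per group.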

[5] = Toxicity in ICR mouse assessed as decrease in creatinine level at 100 mg/kg administered for 14 days; assay type: organism-based; conditions: in vivo, 336 h, time 14 day
[6] = target: T1, Tyrosine-protein kinase Mer (Homo sapiens) (UniProt Q12866); assay: Inhibition of MER (unknown origin) at 1 uM preincubated for 15 mins followed by substrate and ATP addition and measured after 3 hrs by ADP-Glo kinase assay relative to control; conditions: time 195.0 min
T1 sequence (whole entry): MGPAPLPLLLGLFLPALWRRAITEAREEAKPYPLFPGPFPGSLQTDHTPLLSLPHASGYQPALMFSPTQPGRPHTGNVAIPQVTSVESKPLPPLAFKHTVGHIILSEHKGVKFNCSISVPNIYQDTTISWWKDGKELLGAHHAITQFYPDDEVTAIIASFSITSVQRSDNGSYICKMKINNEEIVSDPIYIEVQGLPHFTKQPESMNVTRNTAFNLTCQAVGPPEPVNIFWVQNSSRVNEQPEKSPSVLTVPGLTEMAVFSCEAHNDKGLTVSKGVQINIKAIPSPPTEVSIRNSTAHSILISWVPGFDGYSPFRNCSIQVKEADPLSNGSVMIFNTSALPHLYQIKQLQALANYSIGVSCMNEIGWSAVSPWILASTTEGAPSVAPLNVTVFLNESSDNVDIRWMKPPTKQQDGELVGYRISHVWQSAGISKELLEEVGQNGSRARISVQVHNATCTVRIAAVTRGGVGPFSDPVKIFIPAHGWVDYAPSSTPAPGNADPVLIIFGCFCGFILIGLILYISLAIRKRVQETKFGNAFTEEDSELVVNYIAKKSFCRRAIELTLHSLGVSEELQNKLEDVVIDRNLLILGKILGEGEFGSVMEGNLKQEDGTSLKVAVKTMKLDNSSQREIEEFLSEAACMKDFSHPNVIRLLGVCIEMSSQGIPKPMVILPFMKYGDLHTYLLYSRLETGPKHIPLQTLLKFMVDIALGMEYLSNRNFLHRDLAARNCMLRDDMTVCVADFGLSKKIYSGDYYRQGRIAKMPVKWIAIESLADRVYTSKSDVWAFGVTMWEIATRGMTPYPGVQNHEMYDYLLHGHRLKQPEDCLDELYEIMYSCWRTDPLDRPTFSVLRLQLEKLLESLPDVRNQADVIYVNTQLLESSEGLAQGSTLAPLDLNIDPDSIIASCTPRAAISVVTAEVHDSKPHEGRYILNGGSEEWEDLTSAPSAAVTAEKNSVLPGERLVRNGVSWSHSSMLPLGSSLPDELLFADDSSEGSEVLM

[7] = target: Tyrosine-protein kinase receptor UFO (Homo sapiens) (UniProt P30530); assay: Inhibition of AXL (unknown origin) at 1 uM preincubated for 15 mins followed by substrate and ATP addition and measured after 3 hrs by ADP-Glo kinase assay relative to control; conditions: time 195.0 min
[8] = test system: Epidermal growth factor receptor (Homo sapiens), P00533 [L858R,T790M]; assay: Inhibition of EGFR T790M/L858R double mutant (unknown origin) at 1 uM by kinase Glo assay relative to control
Procedure, shortened: (§2)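 In-house Kinase-Glo luminescence assay on wild-type and T790M/L858R EGFR. Values are the mean of at least two independent experiments.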

[9] = target: Epidermal growth factor receptor (Homo sapiens) (UniProt P00533); assay: Inhibition of wildtype EGFR (unknown origin) at 1 uM by kinase Glo assay relative to control; procedure, shortened: as §2
[10] = Toxicity in immunocompetent female C57BL/6 mouse implanted with mouse MC-38 cells assessed as body weight loss at 50 mg/kg, po administered once a day with five days on and two days off for 3 weeks; assay type: organism-based; conditions: in vivo, 504 h; procedure, shortened: as §1
[11] = Toxicity in immunocompetent female C57BL/6 mouse implanted with mouse MC-38 cells assessed as body weight loss at 50 mg/kg, po administered twice a day with five days on and two days off for 3 weeks; assay type: organism-based; conditions: in vivo, 504 h; procedure, shortened: as §1
[12] = Volume of distribution at steady state in male ICR mouse at 2 mg/kg, iv measured after 24 hrs by LC-MS/MS analysis; assay type: ADME, organism-based; conditions: in vivo
Procedure, shortened: (§3)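 Male ICR mice (25–35 g) given one iv or oral dose of 2, 3 or 10 mg/kg. Vehicles were PEG400/DMA (80/20) for both routes, or DMSO/CrEL/D5W (5/5/90) iv and 1% CMC + 0.5% Tween80 oral. Plasma was taken by cardiac puncture at 0–24 h, three mice per time point. Parent drug was measured by LC-MS/MS and analysed noncompartmentally. DNAUC = AUC(0–inf)/dose.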

[13] = Toxicity in ICR mouse at 10 to 100 mg/kg administered for 14 days; assay type: organism-based; conditions: in vivo, 336 h, dose 10-100 mg/kg, time 14 day
[14] = Toxicity in ICR mouse assessed as decrease in creatinine level at 30 to 100 mg/kg administered for 14 days; assay type: organism-based; conditions: in vivo, 336 h, dose 30-100 mg/kg, time 14 day
[15] = Dose normalized AUC (0 to infinity) in male ICR mouse at 3 mg/kg, iv measured after 24 hrs by LC-MS/MS analysis; assay type: ADME, organism-based; conditions: in vivo; procedure, shortened: as §3
[16] = Toxicity in immunocompetent female C57BL/6 mouse implanted with mouse MC-38 cells assessed as body weight loss at 25 to 50 mg/kg, po administered twice a day with five days on and two days off for 3 weeks; assay type: organism-based; conditions: in vivo, 504 h, dose 25-50 mg/kg
Procedure, shortened: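 Female C57BL/6 mice aged 6–7 weeks bearing subcutaneous MC38 (10⁵ cells) tumors, treated from 50–60 mm³. Dosing was 25 or 50 mg/kg oral BID on a five-on/two-off schedule for 3 weeks. Body weight was recorded weekly. n = 8 per group.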

[17] = Dose normalized AUC (0 to infinity) in male ICR mouse at 3 mg/kg, po measured after 24 hrs by LC-MS/MS analysis; assay type: ADME, organism-based; conditions: in vivo; procedure, shortened: as §3
[18] = Dose normalized AUC (0 to infinity) in male ICR mouse at 10 mg/kg, po measured after 24 hrs by LC-MS/MS analysis; assay type: ADME, organism-based; conditions: in vivo; procedure, shortened: as §3
[19] = Dose normalized AUC (0 to infinity) in male ICR mouse at 2 mg/kg, iv measured after 24 hrs by LC-MS/MS analysis; assay type: ADME, organism-based; conditions: in vivo; procedure, shortened: as §3
MDA-MB-231 [20] = assay: Antitumor activity against MER/AXL overexpressing human MDA-MB-231 cells xenografted in immunodeficient NOD/SCID mouse model assessed as tumor growth inhibition at 25 mg/kg, po administered twice a day with five days on and two days off for 4 weeks relative to control; assay type: functional; conditions: MDA-MB-231, 672 h, read-out: TGI
Procedure, shortened: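 Female NOD/SCID mice (6–7 weeks old) were given 5 million Mycoplasma-free MDA-MB-231 cells in 1:1 matrigel/medium, implanted subcutaneously. After randomization at about 150 mm³ average tumor volume, mice got oral drug or vehicle, BID, FOTO, for 4 weeks, n = 8 per group. Caliper volumes (L×W×W/2) were measured weekly. %TGI = [1 − ΔT/ΔC]×100, with Δ taken from day 0.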

MDA-MB-231 [21] = assay: Antitumor activity against MER/AXL overexpressing human MDA-MB-231 cells xenografted in immunodeficient NOD/SCID mouse model assessed as tumor growth inhibition at 25 mg/kg, po administered twice a day with five days on and two days off for 4 weeks in presence of (1r,4r)-4-(2-(butylamino)-5-(4-((4-methylpiperazin-1-yl)methyl)phenyl)-7H-pyrrolo[2,3-d]pyrimidin-7-yl)cyclohexan-1-ol relative to …; assay type: functional; conditions: MDA-MB-231, 672 h, read-out: TGI
MDA-MB-231 [22] = assay: Antitumor activity against MER/AXL overexpressing human MDA-MB-231 cells xenografted in immunodeficient NOD/SCID mouse model assessed as tumor growth inhibition at 25 mg/kg, po administered twice a day with five days on and two days off for 4 weeks in presence of bemcentinib relative to control; assay type: functional; conditions: MDA-MB-231, 672 h, read-out: TGI
Procedure, shortened: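 MDA-MB-231 cells (5 million, 1:1 matrigel/medium) implanted in 6–7-week-old female NOD/SCID mice. Dosing began at about 150 mm³ mean tumor volume: 25 mg/kg oral BID on a five-on/two-off schedule for 4 weeks, given alone or in combination.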

[23] = target: T2, Tyrosine-protein kinase Mer (Homo sapiens, UniProt Q12866); assay: Inhibition of MER (unknown origin) by KINOMEScan assay
T2 sequence (Q12866 whole entry): T1 sequence (whole entry)

Sequence of Epidermal growth factor receptor (Homo sapiens), P00533 [L858R,T790M] (P00533 whole entry T790M/L858R, looked up): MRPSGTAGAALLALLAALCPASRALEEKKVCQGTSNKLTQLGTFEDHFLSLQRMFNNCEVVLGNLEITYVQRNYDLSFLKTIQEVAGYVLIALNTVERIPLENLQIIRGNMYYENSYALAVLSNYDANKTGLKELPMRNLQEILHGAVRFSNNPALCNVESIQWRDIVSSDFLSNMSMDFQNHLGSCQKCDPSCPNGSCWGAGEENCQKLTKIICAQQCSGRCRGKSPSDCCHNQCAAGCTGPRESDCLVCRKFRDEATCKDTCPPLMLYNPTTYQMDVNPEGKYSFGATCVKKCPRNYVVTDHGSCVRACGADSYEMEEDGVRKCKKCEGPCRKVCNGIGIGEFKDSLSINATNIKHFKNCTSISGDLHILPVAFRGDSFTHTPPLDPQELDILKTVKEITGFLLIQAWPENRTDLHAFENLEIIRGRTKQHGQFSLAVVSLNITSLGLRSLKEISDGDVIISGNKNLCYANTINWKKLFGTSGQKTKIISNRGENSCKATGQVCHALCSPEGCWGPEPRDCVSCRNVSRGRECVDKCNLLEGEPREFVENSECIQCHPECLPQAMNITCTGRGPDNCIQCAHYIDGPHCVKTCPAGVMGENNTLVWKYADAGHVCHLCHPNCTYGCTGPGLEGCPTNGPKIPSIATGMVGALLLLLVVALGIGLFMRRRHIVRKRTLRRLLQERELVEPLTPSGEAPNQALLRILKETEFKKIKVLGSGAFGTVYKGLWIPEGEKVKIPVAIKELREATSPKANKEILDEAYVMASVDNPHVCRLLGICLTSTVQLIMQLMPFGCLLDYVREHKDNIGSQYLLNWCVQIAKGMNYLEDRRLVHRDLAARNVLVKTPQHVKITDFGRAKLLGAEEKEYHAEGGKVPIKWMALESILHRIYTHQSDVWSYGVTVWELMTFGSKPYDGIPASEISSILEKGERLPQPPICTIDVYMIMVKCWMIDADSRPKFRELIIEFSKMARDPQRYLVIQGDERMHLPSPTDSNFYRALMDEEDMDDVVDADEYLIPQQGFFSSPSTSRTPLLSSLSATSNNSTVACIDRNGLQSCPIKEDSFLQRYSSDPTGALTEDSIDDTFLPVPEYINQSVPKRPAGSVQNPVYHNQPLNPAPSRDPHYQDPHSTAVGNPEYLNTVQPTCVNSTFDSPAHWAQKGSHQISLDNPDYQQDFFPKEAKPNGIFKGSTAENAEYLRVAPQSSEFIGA
Sequence of Tyrosine-protein kinase receptor UFO (Homo sapiens) (P30530 whole entry): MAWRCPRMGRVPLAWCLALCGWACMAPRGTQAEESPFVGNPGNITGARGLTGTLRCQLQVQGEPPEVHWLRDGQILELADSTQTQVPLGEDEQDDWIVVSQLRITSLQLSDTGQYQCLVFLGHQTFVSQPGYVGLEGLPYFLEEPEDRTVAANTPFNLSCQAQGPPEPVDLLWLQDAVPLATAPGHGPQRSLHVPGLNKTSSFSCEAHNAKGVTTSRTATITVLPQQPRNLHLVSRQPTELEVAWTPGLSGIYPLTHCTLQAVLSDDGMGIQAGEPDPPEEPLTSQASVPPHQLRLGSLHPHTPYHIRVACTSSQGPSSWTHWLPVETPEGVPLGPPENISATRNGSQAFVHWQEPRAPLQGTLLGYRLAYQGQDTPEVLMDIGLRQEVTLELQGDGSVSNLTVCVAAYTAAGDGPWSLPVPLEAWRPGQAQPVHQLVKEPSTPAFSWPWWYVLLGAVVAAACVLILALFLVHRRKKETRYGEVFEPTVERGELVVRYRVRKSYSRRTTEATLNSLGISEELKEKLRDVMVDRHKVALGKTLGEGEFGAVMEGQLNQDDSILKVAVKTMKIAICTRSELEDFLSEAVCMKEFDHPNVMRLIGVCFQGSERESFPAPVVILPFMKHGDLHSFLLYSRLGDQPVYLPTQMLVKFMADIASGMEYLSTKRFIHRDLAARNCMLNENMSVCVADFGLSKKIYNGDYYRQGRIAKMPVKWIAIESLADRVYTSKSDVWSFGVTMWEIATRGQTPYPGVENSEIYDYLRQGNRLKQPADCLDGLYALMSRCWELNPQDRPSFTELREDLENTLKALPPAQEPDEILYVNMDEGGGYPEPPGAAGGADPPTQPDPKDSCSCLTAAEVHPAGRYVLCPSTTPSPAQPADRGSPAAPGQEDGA
Sequence of Epidermal growth factor receptor (Homo sapiens) (P00533 whole entry): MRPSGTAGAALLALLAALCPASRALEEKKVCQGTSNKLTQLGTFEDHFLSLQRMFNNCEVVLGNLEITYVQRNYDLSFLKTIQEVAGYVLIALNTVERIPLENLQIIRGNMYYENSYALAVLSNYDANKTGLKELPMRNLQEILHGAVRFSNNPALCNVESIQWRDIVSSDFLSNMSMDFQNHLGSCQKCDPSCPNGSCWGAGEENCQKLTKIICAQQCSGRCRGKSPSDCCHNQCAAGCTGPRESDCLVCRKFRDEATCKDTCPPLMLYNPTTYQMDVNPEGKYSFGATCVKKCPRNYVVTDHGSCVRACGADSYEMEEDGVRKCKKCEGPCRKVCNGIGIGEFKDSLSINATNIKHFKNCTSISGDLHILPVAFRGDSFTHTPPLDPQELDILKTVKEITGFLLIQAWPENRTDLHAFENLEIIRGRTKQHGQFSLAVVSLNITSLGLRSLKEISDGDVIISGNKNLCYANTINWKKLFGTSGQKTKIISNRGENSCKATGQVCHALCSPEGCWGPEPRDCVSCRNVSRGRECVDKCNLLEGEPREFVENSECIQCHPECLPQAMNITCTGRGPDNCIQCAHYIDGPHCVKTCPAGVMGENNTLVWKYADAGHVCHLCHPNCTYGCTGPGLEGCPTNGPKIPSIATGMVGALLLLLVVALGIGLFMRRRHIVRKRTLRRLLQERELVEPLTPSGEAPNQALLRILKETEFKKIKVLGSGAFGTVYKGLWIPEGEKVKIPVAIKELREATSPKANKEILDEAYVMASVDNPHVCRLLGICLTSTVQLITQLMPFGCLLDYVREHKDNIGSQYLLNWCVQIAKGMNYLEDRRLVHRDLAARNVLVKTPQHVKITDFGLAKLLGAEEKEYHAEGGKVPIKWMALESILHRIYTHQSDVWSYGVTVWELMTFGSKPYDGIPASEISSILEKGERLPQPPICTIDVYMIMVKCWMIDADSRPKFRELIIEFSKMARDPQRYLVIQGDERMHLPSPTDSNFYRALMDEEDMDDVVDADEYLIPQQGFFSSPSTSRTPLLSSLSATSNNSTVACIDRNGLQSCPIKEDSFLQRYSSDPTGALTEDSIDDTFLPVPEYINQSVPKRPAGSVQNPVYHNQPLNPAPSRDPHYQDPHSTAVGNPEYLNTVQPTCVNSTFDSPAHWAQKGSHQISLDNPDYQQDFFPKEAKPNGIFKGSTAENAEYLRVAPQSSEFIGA

Structure (SMILES): COc1cc2nccc(Oc3ccc(NC(=O)c4cc5c(n(-c6ccccc6)c4=O)CCCC5=O)nc3)c2cc1OC [TAMNORZATINIB]
Activity [1]: Non-Toxic
Activity [2]: Non-Toxic
Activity [3]: Non-Toxic
Activity [4]: Non-Toxic
Activity [5]: Toxic

Structure (SMILES): Nc1cccc(-c2c(-c3ccccc3)oc3ncnc(Oc4ccc(NC(=O)C5(C(=O)Nc6ccc(F)cc6)CC5)cc4)c23)c1
inhibition [6]: 71%
inhibition [7]: 100%
inhibition [8]: -9%
inhibition [9]: 0%

Structure (SMILES): O=C(Nc1ccc(F)cc1)C1(C(=O)Nc2ccc(Oc3ncnc4oc(-c5ccccc5)cc34)cc2)CC1
inhibition [6]: 4%
inhibition [7]: 53%
inhibition [8]: 1%
inhibition [9]: 4%

Structure (SMILES): Nc1cccc(-c2c(-c3ccccc3)oc3ncnc(Nc4ccc(NC(=O)C5(C(=O)Nc6ccc(F)cc6)CC5)cc4)c23)c1
inhibition [6]: 19%
inhibition [7]: 92%
inhibition [8]: -4%
inhibition [9]: 1%

Structure (SMILES): Nc1nc(Nc2ccc3c(c2)CC[C@@H](N2CCCC2)CC3)nn1-c1cc2c(nn1)-c1ccccc1CCC2 [BEMCENTINIB]
inhibition in vivo at 25 mg/kg (MDA-MB-231 [20]): 7.7%
inhibition in vivo at 25 mg/kg (MDA-MB-231 [21]): 52.4%

Structure (SMILES): O=C(Nc1ccc(F)cc1)C1(C(=O)Nc2ccc(Oc3ncnc4oc(-c5ccccc5)c(-c5ccccc5)c34)cc2)CC1
inhibition [6]: 41%
inhibition [7]: 98%
inhibition [8]: 2%
inhibition [9]: 3%

Structure (SMILES): Nc1cccc(-c2c(-c3ccccc3)oc3ncnc(Oc4ccc(NC(=S)NC(=O)Cc5ccccc5)cc4)c23)c1
inhibition [6]: 9%
inhibition [7]: 95%
inhibition [8]: -6%
inhibition [9]: 1%

Structure (SMILES): CCCCNc1ncc2c(-c3ccc(CN4CCN(C)CC4)cc3)cn([C@H]3CC[C@H](O)CC3)c2n1
inhibition in vivo at 25 mg/kg (MDA-MB-231 [20]): 15.9%
inhibition in vivo at 25 mg/kg (MDA-MB-231 [22]): 52.4%

Structure (SMILES): Cc1ccc(C(=O)Nc2ccc(Oc3cc4cnn(C)c4cc3-c3cn[nH]c3)c(F)c2)c(=O)n1-c1ccc(F)cc1 [MERESTINIB]
pIC50 [23]: 9.10

Structure (SMILES): CN1CCN(c2cccc(-c3c(-c4cnn(C)c4)oc4ncnc(Oc5ccc(NC(=O)c6cccn(-c7ccc(F)cc7)c6=O)cc5)c34)c2)CC1
AUC/dose [18]: 32.8 ng.hr/ml per mg/kg
AUC/dose [19]: 221 ng.hr/ml per mg/kg

Further lines, with some results ahead:

Vdss [12]: 52 L/kg
Structure (SMILES): CN(C)Cc1cccc(-c2c(-c3cnn(C)c3)oc3ncnc(Oc4ccc(NC(=O)c5cccn(-c6ccc(F)cc6)c5=O)cc4)c23)c1
Activity [10]: Non-Toxic
Activity [1]: Non-Toxic
Activity [11]: Non-Toxic
Activity [2]: Non-Toxic
Activity [3]: Non-Toxic
Activity [13]: Non-Toxic
Activity [4]: Non-Toxic
Activity [14]: Toxic

AUC/dose [15]: 3985.3 ng·h/mL
AUC/dose [17]: 764 ng·h/mL
Structure (SMILES): Cn1cc(-c2oc3ncnc(Oc4ccc(NC(=O)c5cccn(-c6ccc(F)cc6)c5=O)cc4)c3c2-c2cccc(N)c2)cn1
Activity [10]: Non-Toxic
Activity [11]: Non-Toxic
Activity [16]: Non-Toxic

AUC/dose [18]: 15.3 ng.hr/ml per mg/kg
AUC/dose [19]: 3330.5 ng.hr/ml per mg/kg
Structure (SMILES): CNc1cccc(-c2c(-c3cnn(C)c3)oc3ncnc(Oc4ccc(NC(=O)c5cccn(-c6ccc(F)cc6)c5=O)cc4)c23)c1

AUC/dose [18]: 2.6 ng.hr/ml per mg/kg
AUC/dose [19]: 454.5 ng.hr/ml per mg/kg
Structure (SMILES): Cn1cc(-c2oc3ncnc(Oc4ccc(NC(=O)c5cccn(-c6ccc(F)cc6)c5=O)cc4)c3c2-c2cccc(N3CCNCC3)c2)cn1

AUC/dose [19]: 483 ng.hr/ml per mg/kg
Structure (SMILES): Cn1cc(-c2oc3ncnc(Oc4ccc(NC(=O)c5cccn(-c6ccc(F)cc6)c5=O)cc4)c3c2-c2cccc(CN)c2)cn1
